From ChEMBL document CHEMBL4038305, “Benzoxaborole Antimalarial Agents. Part 5. Lead Optimization of Novel Amide Pyrazinyloxy Benzoxaboroles and Identification of a Preclinical Candidate” (J Med Chem, 2017)

Experiments:
Plasmodium falciparum [1] = assay: Antimalarial activity against chloroquine-sensitive Plasmodium falciparum 3D7 infected in human erythrocytes assessed as reduction in [3H]-hypoxanthine incorporation preincubated for 24 hrs followed by [3H]-hypoxanthine addition measured after 24 hrs by scintillation counting method; assay type: functional, cell-based
In short: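 P. falciparum 3D7 cultures were exposed to the compound for 48 h, with atovaquone as the reference control. IC50 was taken from three replicates.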

Plasmodium falciparum [2] = assay: Antimalarial activity against chloroquine-resistant Plasmodium falciparum W2 infected in human erythrocytes after 48 hrs by YOYO-1 dye based flow cytometric analysis; assay type: functional, cell-based; details: W2, 48 h
In short: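 P. falciparum W2 cultures were exposed to the compound for 48 h, with artemisinin and chloroquine as reference controls. IC50 was taken from two independent replicates.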

In the case of Cc1c(Oc2cnc(C(=O)NCC(C)(C)O)cn2)ccc2c1B(O)OC2, the IC50 (Plasmodium falciparum [1]) is reported as 0.554 µM and the IC50 (Plasmodium falciparum [2]) is reported as 0.334 µM.

In the case of Cc1c(Oc2cnc(C(=O)N[C@@H](C)C(C)(C)O)cn2)ccc2c1B(O)OC2, the IC50 (Plasmodium falciparum [1]) is reported as 0.327 µM and the IC50 (Plasmodium falciparum [2]) is reported as 0.202 µM.

In the case of CC[C@@H](NC(=O)c1cnc(Oc2ccc3c(c2C)B(O)OC3)cn1)C(C)(C)O, the IC50 (Plasmodium falciparum [1]) is reported as 0.222 µM and the IC50 (Plasmodium falciparum [2]) is reported as 0.0918 µM.

Cc1c(Oc2cnc(C(=O)N[C@@H](C)CO)cn2)ccc2c1B(O)OC2 was tested, and the IC50 (Plasmodium falciparum [1]) was 0.808 µM and the IC50 (Plasmodium falciparum [2]) was 0.844 µM.

Work on Cc1c(Oc2cnc(C(=O)N3CCNC[C@@H]3CO)cn2)ccc2c1B(O)OC2 yielded an IC50 (Plasmodium falciparum [1]) of 0.151 µM and an IC50 (Plasmodium falciparum [2]) of 0.103 µM.

Work on CCCC[C@H](CO)NC(=O)c1cnc(Oc2ccc3c(c2C)B(O)OC3)cn1 yielded an IC50 (Plasmodium falciparum [1]) of 0.215 µM and an IC50 (Plasmodium falciparum [2]) of 0.0849 µM.

Work on Cc1c(Oc2cnc(C(=O)N[C@H](C)C(C)(C)O)cn2)ccc2c1B(O)OC2 yielded an IC50 (Plasmodium falciparum [1]) of 0.374 µM and an IC50 (Plasmodium falciparum [2]) of 0.265 µM.

For Cc1c(Oc2cnc(C(=O)N[C@@H](CO)c3ccccc3)cn2)ccc2c1B(O)OC2, the IC50 (Plasmodium falciparum [1]) was 0.161 µM and the IC50 (Plasmodium falciparum [2]) was 0.103 µM.

Cc1c(Oc2cnc(C(=O)NCC(C)O)cn2)ccc2c1B(O)OC2 (centres undefined) was tested, and the IC50 (Plasmodium falciparum [1]) was 1.1 µM and the IC50 (Plasmodium falciparum [2]) was 1.28 µM.

For Cc1c(Oc2cnc(C(=O)NC(C)C(C)O)cn2)ccc2c1B(O)OC2 (centres undefined), the IC50 (Plasmodium falciparum [1]) was 1.46 µM and the IC50 (Plasmodium falciparum [2]) was 0.513 µM.

Work on Cc1c(Oc2cnc(C(=O)N[C@@H](CO)C3CC3)cn2)ccc2c1B(O)OC2 yielded an IC50 (Plasmodium falciparum [1]) of 0.587 µM and an IC50 (Plasmodium falciparum [2]) of 0.492 µM.

In the case of CCC[C@H](NC(=O)c1cnc(Oc2ccc3c(c2C)B(O)OC3)cn1)C(C)(C)O, the IC50 (Plasmodium falciparum [1]) is reported as 0.217 µM and the IC50 (Plasmodium falciparum [2]) is reported as 0.129 µM.

For Cc1c(Oc2cnc(C(=O)N3CCNC[C@H]3CO)cn2)ccc2c1B(O)OC2, the IC50 (Plasmodium falciparum [1]) was 0.171 µM and the IC50 (Plasmodium falciparum [2]) was 0.0982 µM.

COC[C@H](CO)NC(=O)c1cnc(Oc2ccc3c(c2C)B(O)OC3)cn1 was tested, and the IC50 (Plasmodium falciparum [1]) was 0.796 µM and the IC50 (Plasmodium falciparum [2]) was 0.455 µM.

Work on CC[C@H](NC(=O)c1cnc(Oc2ccc3c(c2C)B(O)OC3)cn1)C(C)(C)O yielded an IC50 (Plasmodium falciparum [1]) of 0.829 µM and an IC50 (Plasmodium falciparum [2]) of 0.279 µM.

Cc1c(Oc2cnc(C(=O)N[C@H]3CCC[C@@H]3O)cn2)ccc2c1B(O)OC2 was tested, and the IC50 (Plasmodium falciparum [1]) was 0.537 µM and the IC50 (Plasmodium falciparum [2]) was 0.149 µM.

Compound CC[C@@H](CO)NC(=O)c1cnc(Oc2ccc3c(c2C)B(O)OC3)cn1 has an IC50 (Plasmodium falciparum [1]) of 0.801 µM and an IC50 (Plasmodium falciparum [2]) of 0.704 µM.

For Cc1c(Oc2cnc(C(=O)N[C@H](CO)CC(F)(F)F)cn2)ccc2c1B(O)OC2, the IC50 (Plasmodium falciparum [1]) was 0.031 µM and the IC50 (Plasmodium falciparum [2]) was 0.35 µM.

With CSC[C@H](CO)NC(=O)c1cnc(Oc2ccc3c(c2C)B(O)OC3)cn1 the IC50 (Plasmodium falciparum [1]) was 0.074 µM and the IC50 (Plasmodium falciparum [2]) was 0.037 µM.

Compound Cc1c(Oc2cnc(C(=O)N[C@H](CO)CCC(F)(F)F)cn2)ccc2c1B(O)OC2 has an IC50 (Plasmodium falciparum [1]) of 0.959 µM and an IC50 (Plasmodium falciparum [2]) of 0.352 µM.

Work on Cc1c(Oc2cnc(C(=O)N[C@@H]3CCC[C@H]3O)cn2)ccc2c1B(O)OC2 yielded an IC50 (Plasmodium falciparum [1]) of 0.245 µM and an IC50 (Plasmodium falciparum [2]) of 0.133 µM.

Compound CCC[C@H](CO)N(C)C(=O)c1cnc(Oc2ccc3c(c2C)B(O)OC3)cn1 has an IC50 (Plasmodium falciparum [1]) of 0.252 µM and an IC50 (Plasmodium falciparum [2]) of 0.0481 µM.

Compound Cc1c(Oc2cnc(C(=O)N[C@@H](CO)CCC(F)(F)F)cn2)ccc2c1B(O)OC2 has an IC50 (Plasmodium falciparum [1]) of 0.48 µM and an IC50 (Plasmodium falciparum [2]) of 0.23 µM.

CCC[C@@H](CO)NC(=O)c1cnc(Oc2ccc3c(c2C)B(O)OC3)cn1 was tested, and the IC50 (Plasmodium falciparum [1]) was 0.715 µM and the IC50 (Plasmodium falciparum [2]) was 0.297 µM.

Work on Cc1c(Oc2cnc(C(=O)N[C@H](CO)C(C)C)cn2)ccc2c1B(O)OC2 yielded an IC50 (Plasmodium falciparum [1]) of 1.99 µM and an IC50 (Plasmodium falciparum [2]) of 0.774 µM.

COCCNC(=O)c1cnc(Oc2ccc3c(c2C)B(O)OC3)cn1 gave an IC50 (Plasmodium falciparum [1]) of 0.644 µM and an IC50 (Plasmodium falciparum [2]) of 0.788 µM.

For Cc1c(Oc2cnc(C(=O)N3CCC(C)(O)C3)cn2)ccc2c1B(O)OC2 (centres undefined), the IC50 (Plasmodium falciparum [1]) was 0.314 µM and the IC50 (Plasmodium falciparum [2]) was 0.139 µM.

For Cc1c(Oc2cnc(C(=O)N[C@@H](CO)Cc3ccccc3)cn2)ccc2c1B(O)OC2, the IC50 (Plasmodium falciparum [1]) was 0.505 µM and the IC50 (Plasmodium falciparum [2]) was 0.115 µM.

Cc1c(Oc2cnc(C(=O)N(C)CCO)cn2)ccc2c1B(O)OC2 showed an IC50 (Plasmodium falciparum [1]) of 0.437 µM and an IC50 (Plasmodium falciparum [2]) of 0.262 µM.

Cc1c(Oc2cnc(C(=O)NC(C)(C)CO)cn2)ccc2c1B(O)OC2 was tested, and the IC50 (Plasmodium falciparum [1]) was 0.425 µM and the IC50 (Plasmodium falciparum [2]) was 0.29 µM.

For Cc1c(Oc2cnc(C(=O)N[C@H](C)CO)cn2)ccc2c1B(O)OC2, the IC50 (Plasmodium falciparum [1]) was 0.848 µM and the IC50 (Plasmodium falciparum [2]) was 0.944 µM.

Cc1c(Oc2cnc(C(=O)N[C@@H](CO)CS(C)(=O)=O)cn2)ccc2c1B(O)OC2 gave an IC50 (Plasmodium falciparum [1]) of 0.472 µM and an IC50 (Plasmodium falciparum [2]) of 0.18 µM.

Cc1c(Oc2cnc(C(=O)N(CCO)CCO)cn2)ccc2c1B(O)OC2 gave an IC50 (Plasmodium falciparum [1]) of 0.184 µM and an IC50 (Plasmodium falciparum [2]) of 0.328 µM.

Cc1c(Oc2cnc(C(=O)N[C@H](CO)C3CC3)cn2)ccc2c1B(O)OC2 gave an IC50 (Plasmodium falciparum [1]) of 1.09 µM and an IC50 (Plasmodium falciparum [2]) of 0.643 µM.

Cc1c(Oc2cnc(C(=O)NC3(CO)CC3)cn2)ccc2c1B(O)OC2 showed an IC50 (Plasmodium falciparum [1]) of 1.5 µM and an IC50 (Plasmodium falciparum [2]) of 2.01 µM.

Cc1c(Oc2cnc(C(=O)N[C@@H]3CCC[C@@H]3O)cn2)ccc2c1B(O)OC2 (relative stereo) showed an IC50 (Plasmodium falciparum [1]) of 0.181 µM and an IC50 (Plasmodium falciparum [2]) of 0.292 µM.

For CCC[C@@H](NC(=O)c1cnc(Oc2ccc3c(c2C)B(O)OC3)cn1)C(C)(C)O, the IC50 (Plasmodium falciparum [1]) was 0.553 µM and the IC50 (Plasmodium falciparum [2]) was 0.26 µM.
